In PubChem BioAssay AID504383 (The Scripps Research Institute Molecular Screening Center, 2011):
Out of some 2,500 compounds screened, about 1,200 (48%) were called active.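 The calls were made as follows: active = mean activation above the low control average plus 3 SD, as set in the primary screen (cut at about 12% in these data); inactive = the rest.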 So high a share suggests a set chosen from earlier hits. The list shows a part of the results.

The compounds below were run against Troponin I, cardiac muscle (Homo sapiens) + Troponin T, cardiac muscle (Homo sapiens) + Troponin C, slow skeletal and cardiac muscles (Homo sapiens) (UniProt P19429+P45379+P63316) (assay: cardiac RTF calcium sensitivity activators, confirmation, biochemical, IANBD-TnC fluorescence, triplicate (AID 504383;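 also: 0% = DMSO at 0.472 mM calcium and 100% = DMSO at 2.9 mM calcium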)). Conditions: IANBD-labeled cardiac RTF, Ca2+ sensitivity fluorescence; at 7.2 µM; stronger effect = higher value; scaled from EC20 to saturating calcium; tested at EC20 calcium, 0.472 mM.
Method in brief: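 Test system: labelled regulated thin filament protein complex. Dosing: single nominal compound dose of 7.2 µM. Benchmarks: EC20 and EC100 calcium wells. Read-out basis: fluorescence gain scaled between EC20 and EC100 calcium controls. Probe or stimulus: submaximal calcium at 0.472 mM (EC20). Technique: fluorescence. Times: 15 min compound exposure, 25 °C.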
`O=C(NCC1CCCO1)c1c(O)nc2sccn2c1=O` (stereo not drawn) was tested, and the activation was 17.7% (active).
For `O=C1S/C(=C\c2ccc(N3CCOCC3)o2)C(=O)N1Cc1c(F)cccc1Cl`, the activation was 788% (active).
`O=C(NCc1ccc(Cl)cc1)C1CCN(c2cnccn2)CC1` was tested, and the activation was 68.5% (active).
In the case of `O=C(N/N=C/c1c(O)n(-c2ccc(Cl)cn2)c(=O)c2ccccc12)c1ccncc1`, the activation is reported as 14.8% (active).
`COc1cccc(OC)c1C(=O)NNC(=O)c1ccccc1-n1cccc1` was tested, and the activation was -0.16% (inactive).
For `CCOc1cc(C#N)ccc1OCC(=O)N1CCc2ccccc2C1`, the activation was 12.3% (active).
`CC(C)(C)OC(=O)[C@H](Cc1ccccc1)NC(=O)c1nc[nH]c1C(=O)NCc1ccccc1` was tested, and the activation was 25.1% (active).
`COC(=O)C1=C(O)/C(=C\c2ccc(CNS(=O)(=O)c3ccc(Cl)cc3)o2)N=C1C` was tested, and the activation was 9.05% (inactive).
For `Cc1nc(-n2[nH]c3c(c2=O)CCCC3)[nH]c(=O)c1Cc1ccccc1`, the activation was 28% (active).
With `C[C@H](CO)N1C[C@H](C)[C@@H](CN(C)S(=O)(=O)c2cccs2)Oc2c(NC(=O)Nc3ccc4c(c3)OCO4)cccc2C1=O` the activation was 9.29% (inactive).
For `Cc1ccccc1S(=O)(=O)Cc1ccc(C(=O)NCCN(C)Cc2ccccc2)o1`, the activation was 28.6% (active).
With `O=[N+]([O-])c1ccc(NN=Cc2cccc3ccccc23)nc1` the activation was 31.4% (active).
`CC1=C(C(=O)OCCCCCl)C(c2cc3c(cc2Br)OCO3)NC(=O)N1` (stereo not drawn) was tested, and the activation was 7.44% (inactive).
For `CCOC(=O)C1=C(C)NC(=O)/C1=C\N(C)C`, the activation was 3.21% (inactive).
In the case of `COC(=O)c1sccc1NC(=O)CSCC(=O)O`, the activation is reported as 0.67% (inactive).
With `Cc1[nH]c2ccccc2c1/C=C/c1cc[n+](C)cc1` the activation was 11.9% (active).
For `CN(C)c1ccc(/C=C2\SC(=S)N(Nc3ncc(C(F)(F)F)cc3Cl)C2=O)cc1`, the activation was 7.16% (inactive).
In the case of `Cc1nc2ccccc2n2c(O)c(CC(=O)O)cc12`, the activation is reported as 15.2% (active).
With `CCOC(=O)c1c(-c2ccccc2)csc1NC(=O)/C(C#N)=C/c1ccc(O)c(OC)c1` the activation was 23.8% (active).
With `Cc1cc(NC(=O)/C(C#N)=C\c2ccc(-c3ccc(SC(F)F)cc3)o2)n(-c2ccccc2)n1` the activation was 359% (active).
With `Cc1cccc(NC(=O)Cn2cnc3ccc(S(=O)(=O)N4CCC(C)CC4)cc3c2=O)n1` the activation was 8.56% (inactive).
In the case of `CCC1OC23CCCCC2C(C#N)(C(=N)O3)C1(C#N)C#N` (stereo not drawn), the activation is reported as 10.4% (inactive).
With `Cc1ccc(N/C=C2/Sc3ccccc3NC2=O)cc1` the activation was 9.19% (inactive).
In the case of `CC(C)(C)NC(=O)NC(=O)Cn1ccsc1=N`, the activation is reported as 135% (active).
With `Cc1cc2nc3c(=O)[nH]c(=S)[nH]c3nc2cc1NC(=O)C(F)(F)F` the activation was 25.4% (active).
With `O=C(C1=NN(c2ccccc2)C2C(=O)N(c3ccccc3Cl)C(=O)C12)c1ccccc1` (stereo not drawn) the activation was 13.6% (active).
With `Cc1ncc(CO)c2cc(-c3nnc(Nc4ccc5c(c4)OCO5)s3)c(=O)oc12` the activation was 70% (active).
In the case of `NC(=O)C1CCN(C(=O)c2ccc(-c3ccccc3)cc2)CC1`, the activation is reported as 64.1% (active).
With `CCN(CC)CCCNC(=O)CCn1nc(-c2ccc(Cl)cc2)ccc1=O` the activation was 7.9% (inactive).
`Oc1ccc2ccccc2c1C=NCc1cn2ccsc2n1` was tested, and the activation was 3.76% (inactive).
With `COCCNC(=O)c1c(CS(=O)(=O)c2ccccc2)noc1C(=O)NCc1ccccc1` the activation was -1.16% (inactive).
With `CCOC(=O)C(C#N)C(c1cccnc1)c1c(C)[nH][nH]c1=O` (stereo not drawn) the activation was 5.64% (inactive).
With `O=C1CCNc2ccc(-c3ccccc3)cc21` the activation was 7.84% (inactive).
With `O=C(NCc1cccc(C(F)(F)F)c1)c1cccc(S(=O)(=O)NCc2ccccc2)c1` the activation was 7.34% (inactive).
In the case of `Cc1cc(NC(=O)/C(C#N)=C/c2ccc(-c3ccc(SC(F)F)cc3)o2)n(-c2ccccc2)n1`, the activation is reported as 659% (active).
`COC(=O)C1=C(C)NC(=O)/C1=C\N(C)C` was tested, and the activation was 29.9% (active).
With `CC1(C)CC(N2CCCC2)=CC(=[N+]2CCCCC2)C1` the activation was 16% (active).
`N#Cc1ccc(S(=O)(=O)NC2CCCCNC2=O)cc1` (stereo not drawn) was tested, and the activation was 93.6% (active).
With `CC1(C)CC(=O)C2=C(C1)OC(N)=C(C#N)[C@@H]2c1ccccc1[N+](=O)[O-]` the activation was 22% (active).
For `CCC/C(C#Cc1ccc(N(C)C)cc1)=C1/c2ccccc2C(=O)N1c1ccccc1`, the activation was 94.7% (active).
For `O=C(CCC1CCCN(C(=O)c2ccncc2)C1)NCc1ccc(F)c(F)c1` (stereo not drawn), the activation was 3.6% (inactive).
`O=C(Cc1ccccc1)Nn1c(O)c(/C=C2\C=Nc3ccccc32)sc1=S` was tested, and the activation was 87.3% (active).
For `Nc1nnnn1/N=C/c1cc(Cl)cc(Cl)c1O`, the activation was 11% (inactive).
For `O=C(c1ccccc1)N1CCN(CC#CC2(O)CCCCC2)CC1`, the activation was 8.87% (inactive).
For `Cc1nc(Cl)c2c(n1)NC1=C(O2)C(=O)CCC1`, the activation was 10.5% (inactive).
In the case of `O=C(Nc1ccc2c(c1)OCCO2)c1cccc(Cl)c1Cl`, the activation is reported as 77.8% (active).
`COc1ccc(-c2nn(-c3ccccc3)cc2/C=N/NC(N)=S)cc1OC` was tested, and the activation was 29% (active).
In the case of `CN(C)c1ccc(/C=C(/C#N)C(=O)Nc2nc3c(s2)CCN(Cc2ccccc2)C3)cc1`, the activation is reported as 10.5% (inactive).
`O=C(NCCOc1ccccc1Cl)C(=O)Nc1ccccc1` was tested, and the activation was 11.1% (inactive).
With `COc1ccc(OCCNC(=O)c2ccc(C)cc2)cc1` the activation was 28.4% (active).
`COc1ccc(CCNC(=O)C2CC(c3c(Cl)cccc3Cl)=NO2)cc1` (stereo not drawn) was tested, and the activation was 7.74% (inactive).
With `COc1ccc(-c2nnc(SCC(=O)c3ccc[nH]3)n2-c2ccccc2)cc1` the activation was 15.9% (active).
For `Cn1c(-c2ccc(C=O)s2)nc2c3ccccc3c3ccccc3c21`, the activation was 25.8% (active).
With `CCOc1ccc(Cn2nnc(C(=O)NCCc3ccccc3)c2N)cc1` the activation was 821% (active).
`CN(C)c1ccc2nc3c(=O)[nH]c(=O)nc-3n(CC(O)C(O)C(O)CO)c2c1` (stereo not drawn) was tested, and the activation was 10.2% (inactive).
With `COc1cc(/C=C2\SC(=Nc3ccccc3)NC2=O)cc(Cl)c1O` the activation was 3.89% (inactive).
`O/C(=C\c1nc2ccccc2[nH]1)c1cccs1` was tested, and the activation was 2.34% (inactive).
For `CCN(CC)c1ccc(/C=C/C(=O)C2C(=O)C=C(C)OC2=O)cc1` (stereo not drawn), the activation was 3.69% (inactive).
With `O=C(CSc1ccc(Cl)cc1)Nc1cccc(NC(=O)c2ccco2)c1` the activation was 9.78% (inactive).
`Cc1cc(-n2c(=O)c(C#N)cc3c(=O)n4ccccc4nc32)no1` was tested, and the activation was 14.7% (active).
For `Cc1cc(S(=O)(=O)N2CCCC(C(=O)Nc3ccc(C(=O)O)cc3)C2)ccc1Cl` (stereo not drawn), the activation was 41.5% (active).
With `Cc1ccc(C(=O)COC(=O)C2CCC2)cc1` the activation was 9.89% (inactive).
In the case of `COc1ccc(OC)c(/C=c2\sc3nc(-c4cccs4)nn3c2=O)c1`, the activation is reported as 9.45% (inactive).
For `CCCOc1ccc(C2C(C(=O)/C=C/c3ccco3)=C(O)C(=O)N2CCN2CCOCC2)cc1OC` (stereo not drawn), the activation was 14% (active).
With `Cc1c(N2C(=O)/C(=C\c3ccc(N(C)C)cc3)N(C)C2=S)c(=O)n(-c2ccccc2)n1C` the activation was 6.77% (inactive).
With `COc1ccc(NC(=O)/C(C#N)=C\c2ccc(N3CCOCC3)o2)cc1` the activation was 32.2% (active).
With `CC1C/C(=C/c2cccn2C)C(=O)/C(=C/c2cccn2C)C1` (stereo not drawn) the activation was 11.4% (inactive).
For `COc1ccc(-n2c(C)cc(/C=C3\SC(=S)N(Cc4ccco4)C3=O)c2C)cc1`, the activation was 239% (active).
`N#CC(C#N)=C1C=C2C=C(N3CCCCCC3)CCC2CC1` (stereo not drawn) was tested, and the activation was 5.58% (inactive).
In the case of `CC(=O)c1ccc(C(=O)Nc2sc3c(c2C(N)=O)CCN(Cc2ccccc2)C3)cc1`, the activation is reported as 2.38% (inactive).
For `Nc1ccc(S(N)(=O)=O)cc1N`, the activation was 600% (active).
For `N#Cc1ccccc1NC(=O)CNc1ccc(Cl)c(C(F)(F)F)c1`, the activation was 8.37% (inactive).
In the case of `COc1ccccc1CNC(=O)COC(=O)c1cccc(S(=O)(=O)N2CCOCC2)c1`, the activation is reported as 6.73% (inactive).
For `Cc1ccc(C2C(C(=O)c3cccs3)=C(O)C(=O)N2c2nnc(C)s2)cc1` (stereo not drawn), the activation was 52.5% (active).
For `N#C/C(=C(/O)COC(=O)c1ccccc1O)c1nc2ccccc2s1`, the activation was 5.53% (inactive).
`COc1ccc(CCNc2cc(C)[nH]c(=O)c2)cc1OC` was tested, and the activation was 5.18% (inactive).
With `CC(Oc1ccc(S(=O)(=O)N2CCCC2)cc1[N+](=O)[O-])C(=O)N(C)c1ccccc1` (stereo not drawn) the activation was 6.91% (inactive).
For `Cc1ccnc2nc(C(=O)OCC(=O)NCCc3ccccc3)nn12`, the activation was 28.6% (active).
With `N#C/C(=C/c1ccc(N2CCOCC2)o1)C(=O)Nc1ccccc1` the activation was 2.26% (inactive).
For `COc1cccc2c1OC1(C)CC2NC(=O)N1Cc1ccccc1` (stereo not drawn), the activation was 10.4% (inactive).
In the case of `CC(=O)c1cc2c(cc1N/C(=N/S(=O)(=O)c1ccc(Br)cc1)c1ccccc1)OCO2`, the activation is reported as 5.61% (inactive).
`COc1ccc(C)cc1Nc1n[n+](-c2ccccc2)c(-c2cc([N+](=O)[O-])cc(OC)c2O)s1` was tested, and the activation was 5.27% (inactive).
With `N=c1c2c(ncn1Cc1ccco1)Oc1cc(O)ccc1C2c1ccccc1` (stereo not drawn) the activation was 127% (active).
`CN(N=Nc1ccc([N+](=O)[O-])cc1)c1ccccc1` was tested, and the activation was 36.2% (active).
With `COCCN(CCOC)Cc1c(O)ccc2c1O/C(=C\c1ccc(C)o1)C2=O` the activation was 3.93% (inactive).
In the case of `COc1ccc2nc3ccccc3[n+]([O-])c2c1`, the activation is reported as 13.1% (active).
`CCn1cc(C(=O)NCCC(=O)NCCO)c(=O)c2cc3c(cc21)OCO3` was tested, and the activation was 57.2% (active).
For `OCC[n+]1ccc(/C=C/c2c[nH]c3ccccc23)cc1`, the activation was 6.81% (inactive).
In the case of `COc1ccc(CNc2oc(COc3ccccc3)nc2C#N)cc1`, the activation is reported as 62.4% (active).
For `CCc1ccc2c(c1)C(NC(C)=O)C(=O)N2CC` (stereo not drawn), the activation was 6.29% (inactive).
In the case of `O=C(CNCc1cccs1)Nc1ccc(S(=O)(=O)N2CCCCC2)cc1`, the activation is reported as 66.4% (active).
In the case of `Cc1ccccc1N1C(=O)c2cccc3c(N(C)CCO)ccc(c23)C1=O`, the activation is reported as 11.1% (inactive).
`O=c1ccc2c(-c3ccccc3)c3ccc(O)cc3oc-2c1` was tested, and the activation was 88.1% (active).
In the case of `O=C1c2cccc3c(N4CCCCC4)ccc(c23)C(=O)N1c1ccc(O)cc1`, the activation is reported as 10.7% (inactive).
In the case of `Cc1ccc(OCCCC(=O)NC2CCCCC2)cc1`, the activation is reported as 4.78% (inactive).
With `CN(C)c1ccc(/C=C(\C#N)C(=O)c2ccccc2)cc1` the activation was 9.54% (inactive).
With `Cc1c2ccccc2nc2c(F)c(N(C)C)c(F)c(F)c12` the activation was 19.2% (active).
With `COc1ccc(OC)c(S(=O)(=O)N2CCC(C(=O)NCc3ccccn3)CC2)c1` the activation was 7.51% (inactive).
